The target in experiment [1] is T1, Thromboxane A2 receptor (Homo sapiens, UniProt P21731).
T1 sequence (P21731 whole entry): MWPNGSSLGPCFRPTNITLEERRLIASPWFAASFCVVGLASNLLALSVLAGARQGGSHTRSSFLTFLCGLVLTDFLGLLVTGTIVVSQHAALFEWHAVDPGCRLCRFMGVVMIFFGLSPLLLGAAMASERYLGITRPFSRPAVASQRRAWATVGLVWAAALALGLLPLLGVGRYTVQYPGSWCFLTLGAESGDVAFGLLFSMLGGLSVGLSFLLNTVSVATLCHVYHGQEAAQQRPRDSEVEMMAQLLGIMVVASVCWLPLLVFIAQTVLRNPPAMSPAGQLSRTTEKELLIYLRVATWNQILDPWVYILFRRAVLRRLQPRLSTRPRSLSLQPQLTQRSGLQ
As to the kind of experiment: Antagonist activity at human thromboxane A2 receptor isoform beta expressed in HEK293 cells assessed as inhibition of U46619-induced calcium mobilization. It counts as functional, cell-based. The method in brief: (§1)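 HA-tagged receptor stably overexpressed in HEK293 cells grown in DMEM with 10% FBS. Trypsinized cells washed in Krebs-HEPES pH 7.4, loaded 1 h with Fluo-4/AM (5 µg/mL), rinsed, 150 000 cells/well. Compound (10^-8 to 10^-5 M final) for 10 min before U46619 (1 µM final). Emission at 538; Triton/EGTA calibration, Kd 385 nM. IC50 by nonlinear regression, ≥3 curves.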

In experiment [2] the target is T2, Thromboxane A2 receptor (Homo sapiens) (UniProt P21731).
T2 sequence (whole entry): T1 sequence (P21731 whole entry)
Description: Ratio of IC50 for thromboxane A2 receptor isoform alpha to IC50 for thromboxane A2 receptor isoform beta. It counts as functional. The method in brief:
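Selectivity index calculated as IC50 for TPα divided by IC50 for TPβ. Both IC50s come from U46619 (1 µM)-induced Fluo-4 [Ca2+]i assays in HEK293 cells stably overexpressing the respective isoform.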

The target in experiment [3] is T1, Thromboxane A2 receptor. Description: Antagonist activity at human thromboxane A2 receptor isoform alpha expressed in HEK293 cells assessed as inhibition of U46619-induced calcium mobilization. It counts as functional, cell-based. The method in brief:
as §1
A general note: Calcium flux is commonly read through the fluorescence of an indicator in the cells.

Experiment [4] has as its system Platelet. As to the kind of experiment: Inhibition of U46619-induced human platelet aggregation. It counts as functional, cell-based. The method in brief: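 Turbidimetric Born method on PRP from 10 healthy donors aged 20-30, medication-free for 14 days. Platelets adjusted to 3 × 10⁸ cells/mL with PPP, stirred at 1000 rpm. Compound (10^-9 to 10^-5 M) preincubated 3 min at 37 °C, then U46619 (1 µM final). Maximum light transmission read 6 min after inducer; IC50 by nonlinear regression from ≥3 curves.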

For experiment [5], the target named is T2, Thromboxane A2 receptor (Homo sapiens). As to the kind of experiment: Antagonist activity at human thromboxane A2 receptor isoform beta expressed in HEK293 cells assessed as inhibition of U46619-induced calcium mobilization at 0.1 uM. It counts as functional, cell-based. A digest of the protocol: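 HEK293 cells stably overexpressing HA-tagged TPβ, loaded 1 h with Fluo-4/AM (5 µg/mL) in Krebs-HEPES pH 7.4. Compound at 0.1 µM for 10 min, then U46619 (1 µM final). Fluorescence calibrated to [Ca2+]i with Triton X-100 and EGTA; response taken against the rise with U46619 alone.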

Active and inactive are the calls of the source. The calls are words filed in the database; no cut-off is given here.

Experimental findings from ChEMBL document CHEMBL1148712, “Design, synthesis, and SAR study of a series of N-alkyl-N'-[2-(aryloxy)-5-nitrobenzenesulfonyl]ureas and -cyanoguanidine as selective antagonists of the TPalpha and TPbeta isoforms of the human thromboxane A2 receptor” (J Med Chem, 2007) are described below.

Consider `CCCCCNC(=O)NS(=O)(=O)c1cc([N+](=O)[O-])ccc1Oc1cccc(C)c1`, for which the results for the concentration for half-maximal inhibition (IC50) in experiment [1] and in experiment [3] were 223 nM and 2530 nM, respectively. Further, in experiment [2], the Ratio IC50 turned out to be 11.3.
For `CCCCCNC(=O)NS(=O)(=O)c1cc([N+](=O)[O-])ccc1Oc1ccc(OCC)cc1` the same measures were 749 nM, 13600 nM and 18.1.
For `CCCCCNC(=O)NS(=O)(=O)c1cc([N+](=O)[O-])ccc1Oc1ccc(Br)cc1` the same measures were 120 nM, 1010 nM and 8.4.
Taken in the same sequence, the figures for `CC(C)(C)NC(=O)NS(=O)(=O)c1cc([N+](=O)[O-])ccc1Oc1ccccc1Cl` were 205 nM, 2420 nM and 11.8.
Consider `CCCCCNC(=O)NS(=O)(=O)c1cc([N+](=O)[O-])ccc1Oc1ccc(I)cc1`, for which the IC50 (usually the concentration that inhibits the measured activity by half) in experiment [1] is 302 nM; in experiment [3], 2190 nM. In addition, in experiment [2], the Ratio IC50 was determined as 7.2.
Taken in the same sequence, the figures for `CC(C)(C)NC(=O)NS(=O)(=O)c1cc([N+](=O)[O-])ccc1Oc1ccccc1Br` were 151 nM, 2580 nM and 17.
For `CC(C)(C)NC(=O)NS(=O)(=O)c1cc([N+](=O)[O-])ccc1Oc1ccc(Cl)cc1` the same measures were 400 nM, 3050 nM and 7.6.
For `CC(C)(C)NC(=O)NS(=O)(=O)c1cc([N+](=O)[O-])ccc1Oc1cccc(Cl)c1` the same measures were 73 nM, 698 nM and 9.6.
With `Cc1ccccc1Oc1ccc([N+](=O)[O-])cc1S(=O)(=O)NC(=O)NC(C)C`, the IC50 in experiment [1] came out at 501 nM; in experiment [3] it was 8750 nM. Further, the Ratio IC50 in experiment [2] was 17.5.
`Cc1cccc(Oc2ccc([N+](=O)[O-])cc2S(=O)(=O)NC(=O)NC(C)C)c1`: the figures for the IC50 in experiment [1] and in experiment [3] were 205 nM and 2640 nM, respectively. Besides, the Ratio IC50 in experiment [2] amounted to 12.9.
As for `CC(C)(C)NC(=O)NS(=O)(=O)c1cc([N+](=O)[O-])ccc1Oc1cccc(Br)c1`, the IC50 in experiment [1] came to 59 nM; in experiment [3], 683 nM. In experiment [2], the Ratio IC50 is 11.6.
Consider `CCCCCNC(=O)NS(=O)(=O)c1cc([N+](=O)[O-])ccc1Oc1ccccc1Br`, for which the values for the IC50 in experiment [1] and in experiment [3] were 423 nM and 3130 nM, respectively. The Ratio IC50 in experiment [2] was 7.4.
Consider `CCCCCNC(=O)NS(=O)(=O)c1cc([N+](=O)[O-])ccc1Oc1cccc(Cl)c1`, for which the figures for the IC50 in experiment [1] and in experiment [3] were 201 nM and 2390 nM, respectively. Further, the Ratio IC50 in experiment [2] was determined as 11.9.
For the compound `CCCCCNC(=O)NS(=O)(=O)c1cc([N+](=O)[O-])ccc1Oc1ccccc1C`, the IC50 is 181 nM in experiment [1] and 1630 nM in experiment [3]. In addition, in experiment [2], the Ratio IC50 amounted to 9.
With `CCCOc1ccc(Oc2ccc([N+](=O)[O-])cc2S(=O)(=O)NC(=O)NC(C)(C)C)cc1`, the half-maximal inhibitory concentration (IC50) came out at 875 nM in experiment [1] and 10800 nM in experiment [3]. Besides, the Ratio IC50 in experiment [2] worked out at 12.3.
In the case of `CCCCCNC(=O)NS(=O)(=O)c1cc([N+](=O)[O-])ccc1Oc1ccc(Cl)cc1`, the IC50 in experiment [1] came to 98 nM; in experiment [3], 871 nM. In addition, the Ratio IC50 in experiment [2] turned out to be 8.9.
Turning to `Cc1ccccc1Oc1ccc([N+](=O)[O-])cc1S(=O)(=O)NC(=O)NC(C)(C)C`, the IC50 is 233 nM in experiment [1] and 3760 nM in experiment [3]. The Ratio IC50 in experiment [2] is 16.1.
Take `CCCNC(=O)NS(=O)(=O)c1cc([N+](=O)[O-])ccc1Oc1ccc(C)cc1`: the IC50 in experiment [1] turned out to be 448 nM; in experiment [3], 4220 nM. Also, the Ratio IC50 in experiment [2] was determined as 9.4.
Taken in the same sequence, the figures for `CCCCNC(=O)NS(=O)(=O)c1cc([N+](=O)[O-])ccc1Oc1ccccc1C` were 42 nM, 673 nM and 16.1.
Taken in the same sequence, the figures for `Cc1ccc(Oc2ccc([N+](=O)[O-])cc2S(=O)(=O)NC(=O)NC(C)C)cc1` were 843 nM, 8760 nM and 10.4.
For `CCCCCNC(=O)NS(=O)(=O)c1cc([N+](=O)[O-])ccc1Oc1ccc(OCCC)cc1` the same measures were 4840 nM, 27200 nM and 5.6.
In the case of `CCCCCNC(=O)NS(=O)(=O)c1cc([N+](=O)[O-])ccc1Oc1cccc(I)c1`, the IC50 is 885 nM in experiment [1] and 4520 nM in experiment [3]. Besides, in experiment [2], the Ratio IC50 is 5.1.
In the case of `COc1ccc(Oc2ccc([N+](=O)[O-])cc2S(=O)(=O)NC(=O)NC(C)(C)C)cc1`, the IC50 in experiment [1] worked out at 152 nM; in experiment [3], 1940 nM. Moreover, the Ratio IC50 in experiment [2] turned out to be 12.7.
For `COc1cccc(Oc2ccc([N+](=O)[O-])cc2S(=O)(=O)NC(=O)NC(C)(C)C)c1` the same measures were 99 nM, 1970 nM and 19.9.
For the compound `CC(C)(C)NC(=O)NS(=O)(=O)c1cc([N+](=O)[O-])ccc1Oc1ccc(Br)cc1`, the IC50 was 523 nM in experiment [1] and 1660 nM in experiment [3]. The Ratio IC50 in experiment [2] was 3.2.
Consider `Cc1cc(Oc2ccc([N+](=O)[O-])cc2S(=O)(=O)NC(=O)NC(C)(C)C)ccc1Cl`, for which the IC50 in experiment [1] was determined as 111 nM; in experiment [3], 1060 nM. Moreover, the Ratio IC50 in experiment [2] came to 9.6.
For `CCCCCNC(=O)NS(=O)(=O)c1cc([N+](=O)[O-])ccc1Oc1ccccc1Cl` the same measures were 387 nM, 3060 nM and 7.9.
With `Cc1cccc(Oc2ccc([N+](=O)[O-])cc2S(=O)(=O)NC(=O)NC(C)(C)C)c1`, the IC50 was 17 nM in experiment [1], 398 nM in experiment [3] and 513 nM in experiment [4]. In addition, in experiment [5], the result was Active.
`Cc1ccc(Oc2ccc([N+](=O)[O-])cc2S(=O)(=O)NC(=NC(C)(C)C)NC#N)cc1`: the IC50 in experiment [1] was found to be 579 nM; in experiment [3] it was 2080 nM.
Consider `CCCCCNC(=O)NS(=O)(=O)c1cc([N+](=O)[O-])ccc1Oc1ccc(OC)cc1`, for which the values for the IC50 in experiment [1] and in experiment [3] were 446 nM and 2670 nM, respectively. In experiment [2], the Ratio IC50 was 6.
As to `CC(C)(C)NC(=O)NS(=O)(=O)c1cc([N+](=O)[O-])ccc1Oc1ccc(I)cc1`, the IC50 in experiment [1] was found to be 401 nM; in experiment [3] it was 2150 nM. In addition, the Ratio IC50 in experiment [2] was 5.4.
`Cc1ccc(Oc2ccc([N+](=O)[O-])cc2S(=O)(=O)N/C(=N\C#N)NC(C)(C)C)cc1`: in experiment [2], the Ratio IC50 came out at 3.6.
In the case of `CCCCNC(=O)NS(=O)(=O)c1cc([N+](=O)[O-])ccc1Oc1cccc(C)c1`, the IC50 turned out to be 155 nM in experiment [1] and 1910 nM in experiment [3]. For the same compound, the Ratio IC50 in experiment [2] was 12.3.
With `Cc1ccc(Nc2ccc([N+](=O)[O-])cc2S(=O)(=O)NC(=O)NC(C)(C)C)cc1`, the Ratio IC50 in experiment [2] worked out at 6.01.
As for `CCCCCNC(=O)NS(=O)(=O)c1cc([N+](=O)[O-])ccc1Oc1cccc(Br)c1`, the IC50 in experiment [1] turned out to be 413 nM; in experiment [3] it was 5860 nM. The Ratio IC50 in experiment [2] turned out to be 14.2.
Taken in the same sequence, the figures for `CCCCCNC(=O)NS(=O)(=O)c1cc([N+](=O)[O-])ccc1Oc1ccc(Cl)c(C)c1` were 565 nM, 3720 nM and 6.6.
Turning to `CCOc1ccc(Oc2ccc([N+](=O)[O-])cc2S(=O)(=O)NC(=O)NC(C)(C)C)cc1`, the values for the IC50 in experiment [1] and in experiment [3] were 1100 nM and 19200 nM, respectively. The Ratio IC50 in experiment [2] was found to be 17.5.
As for `CC(C)(C)NC(=O)NS(=O)(=O)c1cc([N+](=O)[O-])ccc1Oc1cccc(I)c1`, the half-inhibitory concentration (IC50) in experiment [1] stood at 95 nM; in experiment [3], 470 nM. Further, the Ratio IC50 in experiment [2] was determined as 4.9.
For the compound `COc1cc(C)ccc1Oc1ccc([N+](=O)[O-])cc1S(=O)(=O)NC(=O)NC(C)(C)C`, the IC50 in experiment [1] came to 52 nM; in experiment [3], 528 nM. Also, the Ratio IC50 in experiment [2] is 10.2.
